The source of these data is ChEMBL document CHEMBL1124883, “Monophosphoric acid diesters of 7 beta-hydroxycholesterol and of pyrimidine nucleosides as potential antitumor agents: synthesis and preliminary evaluation of antitumor activity” (1990).

The nature of test [1]: Evaluated for median survival time against Kreb II murine sarcoma cells in female Swiss/OF1 mice after ip administration of 80 umol/kg per day. Format: functional, Mus musculus. The procedure, abridged: (§1)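 Krebs II ascitic carcinoma, 1 × 10^6 cells in 0.25 mL 0.9% NaCl from donor mice with 8-10-day tumors, implanted ip into female Swiss/OF1 mice (20-25 g, six per group). Drugs were given in saline, water or aqueous suspension, 0.2 mL ip daily, starting 24 or 96 h post-implant. Saline controls.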

Test [2] is described as follows: The percentage of increase in life span was determined. Format: functional, Mus musculus. The procedure, abridged: as §1
Test [3] in a line: Evaluated for median survival time against Kreb II murine sarcoma cells in female Swiss/OF1 mice after ip administration of 84 uM/kg per day. It counts as functional, Mus musculus. The procedure, abridged: as §1
Test [4] is filed under the species Mus musculus. The experiment in a line: Complete recovery expressed as percent of animals surviving for more than 80 days was determined. It counts as functional. In short, it runs like this:
as §1

Test [5] is described as follows: Evaluated for median survival time against Kreb II murine sarcoma cells in female Swiss/OF1 mice after ip administration of 80 uM/kg per day. Format: functional, Mus musculus. The procedure, abridged:
as §1

The term ILS denotes how much longer treated animals lived than controls. Low readings indicate little gain in survival, high ones much gain in survival.

`CC(C)CCCC(C)[C@H]1CC[C@H]2[C@@H]3[C@@H](O)C=C4C[C@@H](O)CC[C@]4(C)[C@H]3CC[C@]12C.O=c1ccn([C@@H]2O[C@H](CO)[C@@H](O)[C@H]2O)c(=O)[nH]1` (some centres undefined): the Median survival time in test [1] worked out at 21 days. This compound displayed an increase in lifespan (ILS) in test [2] of 40%.
For `CC(C)CCCC(C)[C@H]1CCC2C3C(CC[C@@]21C)[C@@]1(C)CC[C@H](O)CC1=C[C@@H]3O` (stereo in doubt; form 1) the same measures were 21 days and 40%.
Turning to `CC(C)CCCC(C)[C@H]1CCC2C3C(CC[C@@]21C)[C@@]1(C)CC[C@H](O)CC1=C[C@@H]3O` (stereo in doubt; form 2) [listing 1 of 2 here], the Median survival time in test [3] stood at 42 days. The same compound showed an ILS in test [2] of 180%.
`CC(C)CCCC(C)[C@H]1CCC2C3C(CC[C@@]21C)[C@@]1(C)CC[C@H](O)CC1=C[C@@H]3O` (stereo in doubt; form 2) [listing 2 of 2 here] showed a CR in test [4] of 30%.
For `O=c1[nH]c(=O)n([C@@H]2O[C@H](CO)[C@@H](O)[C@H]2O)cc1F` [5-FLUOROURIDINE], in test [5], the Median survival time is 29 days. For the same compound, in test [2], the ILS is listed as 93%.
